ChEMBL document CHEMBL1141165, “Novel 8-substituted dipyridodiazepinone inhibitors with a broad-spectrum of activity against HIV-1 strains resistant to non-nucleoside reverse transcriptase inhibitors” (J Med Chem, 2005)

Columns and labels:
[1] = biological target: T1, Human immunodeficiency virus type 1 reverse transcriptase (Human immunodeficiency virus 1, UniProt Q72547, K103N/Y181C); assay: Inhibitory activity of compound dissolved in DMSO was determined against HIV-1 (K103N/Y181C) mutant reverse transcriptase (1-2 nM) by using [3H]-dGTP (71 nM) as substrate, 50 mM Tris/HCl buffer, pH 7.8, incubated for 1 hr at 37 degrees C
In short: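 RT at ≈3 nM preincubated 15 min at room temperature with inhibitor, then substrate added. Final mix: 50 mM Tris/HCl pH 7.8, 60 mM NaCl, 2 mM MgCl2, 6 mM DTT, 2 mM GSH, 0.02% Chaps, 3% DMSO, 179 nM poly rC, 18 nM biotin-dG15, 288 nM dGTP, 71 nM 3H-dGTP, 1–2 nM enzyme, inhibitor 10 μM–0.5 nM. Reaction 1 h at 37 °C, quenched with EDTA plus streptavidin SPA beads, CsCl added, scintillation counted.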

[2] = biological target: T2, Human immunodeficiency virus type 1 reverse transcriptase (Human immunodeficiency virus 1, UniProt Q72547); assay: Inhibitory activity of compound dissolved in DMSO was determined against HIV-1 wild type reverse transcriptase (1-2 nM) by using [3H]dGTP (71 nM) as substrate, 50 mM Tris/HCl buffer, pH 7.8, incubated for 1 h at 37 degrees C
In short: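 Wild-type RT preincubated 15 min at room temperature with inhibitor. Final reaction: Tris/HCl 50 mM pH 7.8, NaCl 60 mM, MgCl2 2 mM, DTT 6 mM, GSH 2 mM, Chaps 0.02%, DMSO 3%, poly rC 179 nM, biotin-dG15 18 nM, dGTP 288 nM, 3H-dGTP 71 nM, enzyme 1–2 nM, inhibitor 10 μM–0.5 nM. Run 1 h at 37 °C, EDTA-quenched, read with streptavidin SPA beads.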

[3] = biological target: T1, Human immunodeficiency virus type 1 reverse transcriptase; assay: Effective concentration towards HIV-1 K103N/Y181C mutant reverse transcriptase activity by 50% measured in cellular assay
In short: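 C8166 T-lymphocytes infected at MOI 0.001 with HIV-1 carrying wild-type or mutant RT, then grown 3 days with serial compound dilutions in RPMI 1640 + 10% FBS, 10 μg/mL gentamycin, 10 μM β-mercaptoethanol (also the diluent). Supernatant pooled from eight replica wells; extracellular p24 measured by HIV-1 p24 antigen kit.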

[4] = biological target: T2, Human immunodeficiency virus type 1 reverse transcriptase; assay: Effective concentration towards HIV-1 wild type reverse transcriptase activity by 50% measured in cellular assay
In short: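 C8166 T-lymphocytes infected at MOI 0.001 with wild-type HIV-1, then cultured 3 days with serial compound dilutions in RPMI 1640 containing 10% FBS, gentamycin and 10 μM β-mercaptoethanol. Supernatants pooled from eight replicate wells. Extracellular p24 measured by antigen immunoassay.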

in vitro = conditions: male, human, liver microsomes
Caco-2 = assay: Caco-2 permeability upon incubation at 37 degrees C for 180 minutes; format: functional, Homo sapiens
In short: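 Cells grown on 12-well Transwell membranes and exposed to test solution for 180 min at 37 °C. Receiving-side (basolateral, A to B) samples analysed by HPLC. Apparent permeability = (ΔQ/Δt)/(A·C0), where ΔQ/Δt is the transport rate, A the monolayer area and C0 the initial donor concentration.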

Row | SMILES | IC50 [1] [nM] | IC50 [2] [nM] | EC50 [3] [nM] | EC50 [4] [nM] | half-life at 10 µM (in vitro) [h] | Caco-2 A-B (Caco-2) [cm/s]
1 | CCN1c2ncc(CCOc3cccc4c(C(=O)O)cccc34)cc2C(=O)N(C)c2cccnc21 | 550 | 60 | – | – | – | –
2 | CCN1c2ncc(CCOc3ccc(C(=O)O)cc3C)cc2C(=O)N(C)c2ccc(OC)nc21 | 300 | 15 | 15 | 1.9 | – | –
3 | CCN1c2ncc(CCOc3ccc(C(=O)O)c4ccccc34)cc2C(=O)N(C)c2cccnc21 | 194 | 27 | – | – | – | –
4 | CCN1c2ncc(CCOc3ccc4c(C(=O)O)cccc4c3)cc2C(=O)N(C)c2cccnc21 | 4000 | 63 | – | – | – | –
5 | CCN1c2ncc(CCOc3ccc(C(=O)O)cc3)cc2C(=O)N(C)c2cccnc21 | 4480 | 95 | 162 | 3.3 | 1.27 | –
6 | CCN1c2ncc(CCOc3ccc(C(=O)O)cc3C)cc2C(=O)N(C)c2ccc(C)nc21 | 280 | 19 | 33 | 1.3 | – | –
7 | CCN1c2ncc(CCOc3ccc(CC(=O)O)cc3C)cc2C(=O)N(C)c2cccnc21 | 370 | 23 | 139 | 12 | 3.6 | 1.84e-05
